Source: ChEMBL document CHEMBL2375241, “Dioscin restores the activity of the anticancer agent adriamycin in multidrug-resistant human leukemia K562/adriamycin cells by down-regulating MDR1 via a mechanism involving NF-κB signaling inhibition” (J Nat Prod, 2013)
The source made the active and inactive calls. The calls are words filed in the database; no cut-off is given here.

Key:
Assay type in all cases: cell-based
[1] = target: T1, NF-kappa-B inhibitor alpha (Homo sapiens) (UniProt P25963); experiment: Inhibition of TNFalpha-induced IkappaB-alpha phosphorylation in human K562/ADR cells assessed as decrease in NKkappaB activity at 0.3 uM measured at 12 to 48 hrs by Western blot analysis
T1 sequence (whole entry): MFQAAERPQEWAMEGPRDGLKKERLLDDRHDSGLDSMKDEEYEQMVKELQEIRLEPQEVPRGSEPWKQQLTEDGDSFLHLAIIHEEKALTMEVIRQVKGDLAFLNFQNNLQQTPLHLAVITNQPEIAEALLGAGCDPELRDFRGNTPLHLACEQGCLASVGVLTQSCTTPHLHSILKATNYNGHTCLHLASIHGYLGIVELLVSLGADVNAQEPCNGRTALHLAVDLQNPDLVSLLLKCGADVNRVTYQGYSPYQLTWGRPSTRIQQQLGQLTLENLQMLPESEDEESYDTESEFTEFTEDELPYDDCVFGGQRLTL
Summary of the method: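 K562/ADR cells incubated with 0.3 μM for 0–48 h, then TNF-α for 30 min. Lysates blotted for phospho-IκB-α Ser32/36 (1:1000) and β-actin, detected by ECL. Densities normalised to β-actin; three experiments.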

[2] = Cytotoxicity against human K562/ADR cells assessed as cell viability after 48 hrs by MTT assay
Summary of the method: (§1)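 Cells grown in RPMI 1640 with 10% FBS at 37 °C, 5% CO2; K562/ADR kept off ADR for 2 weeks before use. Cells seeded at 4 × 10^3 per well, exposed to 0.1–100 μM for 48 h. MTT added for 4 h, then SDS–isobutanol–HCl solubilisation overnight, absorbance read at 570 nm. IC50 from three experiments.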

[3] = Inhibition of NFkappaB signaling in human K562/ADR cells assessed as downregulation of MDR1 mRNA expression at 0.3 uM measured for 24 hrs by qRT-PCR analysis
Summary of the method: (§2)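 K562/ADR cells exposed to 0.3 μM for 0–48 h, or to various concentrations for 24 h. RNA isolated with TRIzol, then qRT-PCR: 95 °C 30 s, then 40 cycles of 95 °C 5 s and 60 °C 20 s. MDR1 quantified by ΔΔCT against β-actin; triplicate.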

[4] = Inhibition of NFkappaB signaling in human K562/ADR cells assessed as downregulation of MDR1 mRNA expression at 0.3 uM measured after 24 to 48 hrs by qRT-PCR analysis; summary of the method: as §2
[5] = Inhibition of NFkappaB signaling-mediated MDR1 activity in human K562/ADR cells assessed as increase in intracellular accumulation of adriamycin at 0.3 uM incubated for 24 hrs followed by adriamycin addition measured after 1 hr by flow cytometric analysis (reference value: 46.3%)
Summary of the method: (§3)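 K562/ADR cells, 4 × 10^6 per well, pretreated with 0.3 μM for 24 h at 37 °C; K562 and untreated K562/ADR run alongside. All incubated with 25 μM ADR for 1 h at 37 °C and washed three times with ice-cold PBS. ADR autofluorescence read by flow cytometry (ex 488 nm, em 575 nm) as mean intensity; three experiments.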

[6] = Inhibition of NFkappaB signaling in human K562/ADR cells assessed as inhibition of TNFalpha-induced MDR1 expression at 0.3 uM after 24 hrs by Western blot analysis
Summary of the method: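 K562/ADR cells incubated 24 h with 0.3 μM plus 5 nM TNF-α. Lysates blotted for MDR1 (1:100) with β-actin (1:500) as loading control, detected by ECL. Densities normalised to β-actin; three experiments.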

[7] = Inhibition of NFkappaB signaling in human K562/ADR cells assessed as inhibition of TNFalpha-induced MDR1 promoter activity at 0.1 to 0.3 uM after 24 hrs by luciferase reporter gene assay
Summary of the method: (§4)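 Cells plated overnight, then transiently co-transfected with hMDR1-Luc or NF-κB-Luc plus pRL-SV Renilla plasmid by lipofection. Exposed to compound and TNF-α for 24 h. Firefly luciferase normalised to Renilla in a dual-luciferase readout.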

[8] = Inhibition of NFkappaB signaling in human K562/ADR cells assessed as downregulation of MDR1 expression at 0.3 uM measured for 24 hrs by Western blot analysis
Summary of the method: (§5)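 K562/ADR cells treated with 0.3 μM for 0–48 h, or with various concentrations for 24 h, at 37 °C. Total protein extracted and 60 μg run on 10% SDS-PAGE, then PVDF. Blots probed with MDR1 antibody (1:100) and β-actin (1:500), detected by ECL. Band density normalised to β-actin; triplicate.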

[9] = Inhibition of NFkappaB signaling-mediated MDR1 activity in human K562/ADR cells assessed as potentiation of adriamycin-induced cytotoxicity after 48 hrs by MTT assay
[10] = Inhibition of NFkappaB signaling in human K562/ADR cells assessed as inhibition of TNFalpha-induced NFkappaB promoter activity at 0.1 to 0.3 uM after 24 hrs by luciferase reporter gene assay; summary of the method: as §4
[11] = Inhibition of NFkappaB signaling in human K562/ADR cells assessed as downregulation of MDR1 expression at 0.3 uM measured after 24 to 48 hrs by Western blot analysis; summary of the method: as §5
[12] = system: K562; experiment: Cytotoxicity against human K562 cells assessed as cell viability after 48 hrs by MTT assay; summary of the method: as §1
[13] = Inhibition of NFkappaB signaling-mediated MDR1 activity in human K562/ADR cells assessed as increase in intracellular accumulation of adriamycin at 0.3 uM incubated for 24 hrs followed by adriamycin addition measured after 1 hr by flow cytometric analysis relative to K562 cells; summary of the method: as §3

C[C@@H]1CC[C@@]2(OC1)O[C@H]1C[C@H]3[C@@H]4CC=C5C[C@@H](O[C@@H]6O[C@H](CO)[C@@H](O[C@@H]7O[C@@H](C)[C@H](O)[C@@H](O)[C@H]7O)[C@H](O)[C@H]6O[C@@H]6O[C@@H](C)[C@H](O)[C@@H](O)[C@H]6O)CC[C@]5(C)[C@H]4CC[C@]3(C)[C@H]1[C@@H]2C [DIOSCIN]
inhibition [1]: Active
IC50 ([2]; Homo sapiens, K562/Adr): 3.3 µM
IC10 ([2]; human, k562/adr): 0.3 µM
inhibition [3]: 93.1%
inhibition [4]: 97.8%
inhibition [5]: 78.4%
inhibition [6]: Active
inhibition [7]: Active
inhibition [8]: 91.4%
inhibition [9]: Active
inhibition [10]: Active
inhibition [11]: 84.7%
IC50 ([12]; Homo sapiens, K562, 48 h): 4.7 µM
IC10 ([12]; human, k562, 48 h): 0.4 µM
inhibition [13]: 59.8%
